# Reference: ChEMBL document CHEMBL1165965, “Synthesis and structure-activity relationships of 1,2,3,4-tetrahydropyrido[2,3-b]pyrazines as potent and selective inhibitors of the anaplastic lymphoma kinase” (Bioorg Med Chem, 2010)
# Key:
# [1] = target: Serine/threonine-protein kinase 10 (Homo sapiens) (UniProt O94804); test: Inhibition of LOK at 1 uM
# Outline: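 Single-concentration screen on the Ambit KINOMEscan platform, run against a panel of 250–400 kinases. Per-kinase inhibition was also summarized as S(90), the fraction of kinases inhibited by more than 90%.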
# [2] = target: T1, Mitogen-activated protein kinase kinase kinase 3 (Homo sapiens) (UniProt Q99759); test: Inhibition of MAP3K3 at 1 uM
# T1 sequence (whole entry): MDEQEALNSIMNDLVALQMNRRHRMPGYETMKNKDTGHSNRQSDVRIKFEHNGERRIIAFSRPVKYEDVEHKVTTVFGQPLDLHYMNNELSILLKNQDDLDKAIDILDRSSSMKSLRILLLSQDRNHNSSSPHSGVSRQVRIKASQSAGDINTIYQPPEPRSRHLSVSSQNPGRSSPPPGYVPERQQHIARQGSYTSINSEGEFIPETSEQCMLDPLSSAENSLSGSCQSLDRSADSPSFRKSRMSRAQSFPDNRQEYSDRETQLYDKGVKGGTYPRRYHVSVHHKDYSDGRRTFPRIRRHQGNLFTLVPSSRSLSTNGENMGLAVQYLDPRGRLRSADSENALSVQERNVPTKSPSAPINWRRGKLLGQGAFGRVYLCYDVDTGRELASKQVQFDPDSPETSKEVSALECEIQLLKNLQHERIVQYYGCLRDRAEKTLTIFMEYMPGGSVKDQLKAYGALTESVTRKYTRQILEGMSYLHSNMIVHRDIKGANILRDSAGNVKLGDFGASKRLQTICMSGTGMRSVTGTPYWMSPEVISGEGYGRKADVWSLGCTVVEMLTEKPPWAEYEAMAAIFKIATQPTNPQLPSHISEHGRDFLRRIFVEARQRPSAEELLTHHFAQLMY
# [3] = target: Serine/threonine-protein kinase pim-2 (Homo sapiens) (UniProt Q9P1W9); test: Inhibition of PIM2 at 1 uM
# [4] = target: T2, Receptor-interacting serine/threonine-protein kinase 1 (Homo sapiens) (UniProt Q13546); test: Inhibition of RIPK1 at 1 uM
# T2 sequence (whole entry): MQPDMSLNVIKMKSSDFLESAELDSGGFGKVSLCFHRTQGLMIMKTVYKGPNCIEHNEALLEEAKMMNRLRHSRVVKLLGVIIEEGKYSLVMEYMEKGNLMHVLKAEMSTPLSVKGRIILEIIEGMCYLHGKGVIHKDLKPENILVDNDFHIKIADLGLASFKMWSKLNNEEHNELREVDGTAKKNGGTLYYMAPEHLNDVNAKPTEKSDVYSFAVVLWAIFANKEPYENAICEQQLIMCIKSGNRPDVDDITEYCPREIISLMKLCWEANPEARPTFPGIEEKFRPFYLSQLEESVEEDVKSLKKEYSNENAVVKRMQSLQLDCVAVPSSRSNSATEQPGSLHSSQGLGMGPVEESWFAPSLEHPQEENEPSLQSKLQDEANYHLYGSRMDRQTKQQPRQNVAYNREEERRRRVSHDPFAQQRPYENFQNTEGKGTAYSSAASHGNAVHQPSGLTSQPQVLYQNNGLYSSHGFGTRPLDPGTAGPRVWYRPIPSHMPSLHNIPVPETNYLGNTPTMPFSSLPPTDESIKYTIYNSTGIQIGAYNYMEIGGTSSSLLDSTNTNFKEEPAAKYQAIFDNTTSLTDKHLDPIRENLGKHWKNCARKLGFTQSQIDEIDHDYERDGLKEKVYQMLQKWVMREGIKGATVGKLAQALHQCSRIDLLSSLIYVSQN
# [5] = target: Activin receptor type-2B (Homo sapiens) (UniProt Q13705); test: Inhibition of ACVR2B at 1 uM
# Outline: (§1)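 Ambit KINOMEscan screen at a single concentration across a 250–400 kinase panel, recorded as percent inhibition. Selectivity was expressed as S(90), the fraction of kinases inhibited >90%.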
# [6] = target: Cyclin-dependent kinase 9 (Homo sapiens) (UniProt P50750); test: Inhibition of CDK9 at 1 uM
# [7] = target: Serine/threonine-protein kinase Chk2 (Homo sapiens) (UniProt O96017); test: Inhibition of CHEK2 at 1 uM
# [8] = target: Dual specificity protein kinase CLK1 (Homo sapiens) (UniProt P49759); test: Inhibition of CLK1 at 1 uM; outline: as §1
# [9] = target: T3, Serine/threonine-protein kinase DCLK1 (Homo sapiens) (UniProt O15075); test: Inhibition of DCAMKL1 at 1 uM
# T3 sequence (whole entry): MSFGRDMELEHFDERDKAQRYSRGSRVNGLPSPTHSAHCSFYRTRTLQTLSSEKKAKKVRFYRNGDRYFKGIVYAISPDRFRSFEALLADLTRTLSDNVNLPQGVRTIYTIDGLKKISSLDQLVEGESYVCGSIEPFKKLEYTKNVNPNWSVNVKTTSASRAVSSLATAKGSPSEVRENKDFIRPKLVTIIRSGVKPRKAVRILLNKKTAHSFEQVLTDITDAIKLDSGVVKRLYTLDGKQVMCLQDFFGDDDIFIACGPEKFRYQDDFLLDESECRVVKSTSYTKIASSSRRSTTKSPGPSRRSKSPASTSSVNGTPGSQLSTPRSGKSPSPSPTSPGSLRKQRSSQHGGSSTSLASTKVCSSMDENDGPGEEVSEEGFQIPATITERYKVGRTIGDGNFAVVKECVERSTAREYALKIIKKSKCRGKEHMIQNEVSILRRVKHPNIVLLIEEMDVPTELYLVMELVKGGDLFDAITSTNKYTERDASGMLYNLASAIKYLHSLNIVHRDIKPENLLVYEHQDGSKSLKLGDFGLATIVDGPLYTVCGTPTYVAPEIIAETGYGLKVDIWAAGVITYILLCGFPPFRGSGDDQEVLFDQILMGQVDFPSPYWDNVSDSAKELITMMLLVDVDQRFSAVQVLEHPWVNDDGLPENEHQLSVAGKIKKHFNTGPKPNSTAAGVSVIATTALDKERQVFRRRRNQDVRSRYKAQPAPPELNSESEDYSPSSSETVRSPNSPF
# [10] = target: Receptor tyrosine-protein kinase erbB-3 (Homo sapiens) (UniProt P21860); test: Inhibition of ERBB3 at 1 uM
# [11] = system: Fibroblast growth factor receptor 3 (Homo sapiens), P22607 [G697C]; test: Inhibition of FGFR3 G697C mutant at 1 uM
# Outline: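 Single-concentration screen using Ambit Bioscience KINOMEscan technology across a panel of 250–400 kinases. Per-kinase inhibition from this screen was summarized as S(90), the fraction of kinases inhibited by more than 90%.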
# Sequence of Cyclin-dependent kinase 9 (Homo sapiens) (P50750 whole entry): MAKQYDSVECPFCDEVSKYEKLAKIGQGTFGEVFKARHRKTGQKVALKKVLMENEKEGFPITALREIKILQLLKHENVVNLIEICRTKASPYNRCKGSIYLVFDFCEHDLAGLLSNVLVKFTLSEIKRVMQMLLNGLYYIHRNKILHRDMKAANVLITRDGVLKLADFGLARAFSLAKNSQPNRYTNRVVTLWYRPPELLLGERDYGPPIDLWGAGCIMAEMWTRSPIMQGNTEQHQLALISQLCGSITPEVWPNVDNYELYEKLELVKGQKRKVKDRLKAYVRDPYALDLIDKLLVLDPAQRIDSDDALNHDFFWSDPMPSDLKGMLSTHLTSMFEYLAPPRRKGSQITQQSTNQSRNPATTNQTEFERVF
# Sequence of Dual specificity protein kinase CLK1 (Homo sapiens) (P49759 whole entry, looked up): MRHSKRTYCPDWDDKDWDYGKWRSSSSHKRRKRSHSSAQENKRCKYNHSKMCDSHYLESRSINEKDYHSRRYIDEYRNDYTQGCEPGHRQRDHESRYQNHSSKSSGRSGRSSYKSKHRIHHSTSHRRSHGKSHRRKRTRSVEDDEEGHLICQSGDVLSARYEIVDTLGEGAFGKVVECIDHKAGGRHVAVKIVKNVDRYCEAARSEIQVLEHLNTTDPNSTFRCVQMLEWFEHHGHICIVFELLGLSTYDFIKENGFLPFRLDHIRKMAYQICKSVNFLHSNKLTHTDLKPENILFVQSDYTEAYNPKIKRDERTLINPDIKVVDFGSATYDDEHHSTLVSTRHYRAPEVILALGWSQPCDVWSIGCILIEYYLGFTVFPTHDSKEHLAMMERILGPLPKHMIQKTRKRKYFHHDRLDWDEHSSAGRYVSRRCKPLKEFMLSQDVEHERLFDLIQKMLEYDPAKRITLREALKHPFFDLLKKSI
# Sequence of Serine/threonine-protein kinase 10 (Homo sapiens) (O94804 whole entry, looked up): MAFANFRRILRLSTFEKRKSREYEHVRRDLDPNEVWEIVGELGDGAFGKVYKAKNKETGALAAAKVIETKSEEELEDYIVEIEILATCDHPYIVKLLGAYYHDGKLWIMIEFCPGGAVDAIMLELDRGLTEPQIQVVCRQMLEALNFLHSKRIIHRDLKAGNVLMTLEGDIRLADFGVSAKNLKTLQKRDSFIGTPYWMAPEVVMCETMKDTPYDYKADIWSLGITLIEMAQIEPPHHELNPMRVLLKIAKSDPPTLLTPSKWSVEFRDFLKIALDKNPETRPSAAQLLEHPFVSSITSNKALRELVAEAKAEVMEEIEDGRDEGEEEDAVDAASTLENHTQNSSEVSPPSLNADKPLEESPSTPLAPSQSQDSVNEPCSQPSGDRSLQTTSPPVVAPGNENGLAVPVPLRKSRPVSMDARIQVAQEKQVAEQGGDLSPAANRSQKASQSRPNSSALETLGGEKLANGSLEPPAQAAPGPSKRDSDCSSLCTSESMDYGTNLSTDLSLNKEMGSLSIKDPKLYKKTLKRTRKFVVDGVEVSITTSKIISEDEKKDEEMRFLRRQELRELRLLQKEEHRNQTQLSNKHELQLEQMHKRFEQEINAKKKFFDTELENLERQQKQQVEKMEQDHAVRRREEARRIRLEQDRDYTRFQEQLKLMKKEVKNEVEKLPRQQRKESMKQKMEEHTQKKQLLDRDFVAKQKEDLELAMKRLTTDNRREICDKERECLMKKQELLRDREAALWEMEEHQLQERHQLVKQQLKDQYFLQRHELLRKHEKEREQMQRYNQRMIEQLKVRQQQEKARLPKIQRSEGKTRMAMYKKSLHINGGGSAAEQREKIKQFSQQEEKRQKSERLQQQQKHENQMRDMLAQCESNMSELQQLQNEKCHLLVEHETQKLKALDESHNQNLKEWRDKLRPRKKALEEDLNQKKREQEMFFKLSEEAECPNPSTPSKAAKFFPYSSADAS
# Sequence of Serine/threonine-protein kinase Chk2 (Homo sapiens) (O96017 whole entry): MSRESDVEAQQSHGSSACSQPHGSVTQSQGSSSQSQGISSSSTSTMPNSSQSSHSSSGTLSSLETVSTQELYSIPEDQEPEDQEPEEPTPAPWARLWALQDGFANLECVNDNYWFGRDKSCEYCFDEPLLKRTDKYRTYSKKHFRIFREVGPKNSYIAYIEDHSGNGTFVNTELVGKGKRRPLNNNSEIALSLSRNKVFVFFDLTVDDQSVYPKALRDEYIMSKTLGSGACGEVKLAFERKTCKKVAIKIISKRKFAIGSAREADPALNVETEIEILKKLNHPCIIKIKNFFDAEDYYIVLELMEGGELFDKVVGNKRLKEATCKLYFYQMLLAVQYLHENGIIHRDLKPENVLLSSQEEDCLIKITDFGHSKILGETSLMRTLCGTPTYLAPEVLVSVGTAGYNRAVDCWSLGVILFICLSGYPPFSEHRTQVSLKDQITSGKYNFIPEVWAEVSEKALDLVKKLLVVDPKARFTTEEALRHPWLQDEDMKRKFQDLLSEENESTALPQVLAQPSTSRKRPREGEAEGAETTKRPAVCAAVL
# Sequence of Serine/threonine-protein kinase pim-2 (Homo sapiens) (Q9P1W9 whole entry, looked up): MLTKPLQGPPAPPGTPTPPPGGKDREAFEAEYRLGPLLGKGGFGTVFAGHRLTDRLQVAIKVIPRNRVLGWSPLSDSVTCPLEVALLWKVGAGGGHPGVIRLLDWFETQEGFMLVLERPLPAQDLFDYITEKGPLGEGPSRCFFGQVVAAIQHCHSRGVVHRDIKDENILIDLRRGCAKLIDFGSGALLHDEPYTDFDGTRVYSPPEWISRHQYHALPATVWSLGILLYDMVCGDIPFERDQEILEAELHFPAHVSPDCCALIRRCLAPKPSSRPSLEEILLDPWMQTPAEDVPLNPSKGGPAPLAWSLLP
# Sequence of Fibroblast growth factor receptor 3 (Homo sapiens), P22607 [G697C] (P22607 whole entry G697C): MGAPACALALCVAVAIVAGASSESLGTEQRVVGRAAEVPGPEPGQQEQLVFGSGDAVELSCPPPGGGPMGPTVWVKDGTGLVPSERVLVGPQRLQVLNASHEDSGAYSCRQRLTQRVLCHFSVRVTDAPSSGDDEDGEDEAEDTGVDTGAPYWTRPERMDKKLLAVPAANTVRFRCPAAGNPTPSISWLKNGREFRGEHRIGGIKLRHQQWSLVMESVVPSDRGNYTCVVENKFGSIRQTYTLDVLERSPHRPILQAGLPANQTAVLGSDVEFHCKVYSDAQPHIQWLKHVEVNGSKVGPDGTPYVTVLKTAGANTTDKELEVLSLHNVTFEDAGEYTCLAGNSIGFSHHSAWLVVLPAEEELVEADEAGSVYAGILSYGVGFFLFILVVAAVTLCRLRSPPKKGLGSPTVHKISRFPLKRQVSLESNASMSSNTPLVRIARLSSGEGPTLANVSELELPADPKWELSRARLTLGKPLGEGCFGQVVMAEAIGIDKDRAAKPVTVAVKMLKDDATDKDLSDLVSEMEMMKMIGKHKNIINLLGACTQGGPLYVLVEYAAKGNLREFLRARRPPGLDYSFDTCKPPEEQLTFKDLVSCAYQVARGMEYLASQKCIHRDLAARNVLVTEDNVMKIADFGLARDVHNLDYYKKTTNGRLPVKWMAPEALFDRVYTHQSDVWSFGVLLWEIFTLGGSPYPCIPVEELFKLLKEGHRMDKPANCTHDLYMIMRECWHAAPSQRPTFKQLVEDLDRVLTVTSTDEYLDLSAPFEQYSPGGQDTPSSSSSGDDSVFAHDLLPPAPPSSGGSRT
# Sequence of Activin receptor type-2B (Homo sapiens) (Q13705 whole entry): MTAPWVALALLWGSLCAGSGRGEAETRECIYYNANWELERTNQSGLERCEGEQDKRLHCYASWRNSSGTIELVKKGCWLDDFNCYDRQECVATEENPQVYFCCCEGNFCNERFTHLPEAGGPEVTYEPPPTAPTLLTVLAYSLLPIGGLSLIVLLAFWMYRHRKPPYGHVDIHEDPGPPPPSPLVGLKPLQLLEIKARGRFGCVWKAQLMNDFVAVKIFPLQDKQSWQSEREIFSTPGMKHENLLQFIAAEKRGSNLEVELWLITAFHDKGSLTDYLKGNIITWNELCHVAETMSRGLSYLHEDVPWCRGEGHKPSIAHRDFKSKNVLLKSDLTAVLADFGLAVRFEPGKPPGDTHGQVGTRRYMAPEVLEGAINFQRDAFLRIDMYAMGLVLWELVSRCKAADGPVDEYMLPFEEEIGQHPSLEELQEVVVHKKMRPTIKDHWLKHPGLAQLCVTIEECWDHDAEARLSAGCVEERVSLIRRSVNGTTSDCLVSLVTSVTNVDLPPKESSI
inhibition [1],inhibition [2],inhibition [3],inhibition [4],inhibition [5],inhibition [6],inhibition [7],inhibition [8],inhibition [9],inhibition [10],inhibition [11],Compound
< 50%,< 50%,< 50%,< 50%,< 50%,< 50%,< 50%,< 50%,< 50%,< 50%,< 50%,CC(=O)N1CCN(c2cc(-c3cnc4c(c3)N(Cc3cc(Cl)ccc3C(F)(F)F)CCN4)ccn2)CC1
< 50%,,< 50%,< 50%,< 50%,,,< 50%,,,< 50%,O=C(O)c1ccc(-c2cnc3c(c2)N(Cc2cc(Cl)ccc2C(F)(F)F)CCN3)cc1
< 50%,,< 50%,< 50%,< 50%,,,< 50%,,,< 50%,O=C(c1ccc(-c2cnc3c(c2)N(Cc2cc(Cl)ccc2C(F)(F)F)CCN3)cc1)N1CCCCC1
< 50%,< 50%,< 50%,< 50%,< 50%,< 50%,< 50%,< 50%,91%,< 50%,< 50%,CN1CCN(c2ccc(-c3cnc4c(c3)N(Cc3cc(Cl)ccc3C(F)(F)F)CCN4)cn2)CC1
< 50%,< 50%,< 50%,< 50%,< 50%,< 50%,< 50%,< 50%,94%,< 50%,< 50%,CN1CCN(c2ccc(-c3cnc4c(c3)N(Cc3cc(F)ccc3F)CCN4)cn2)CC1
< 50%,< 50%,< 50%,< 50%,< 50%,< 50%,< 50%,< 50%,90%,< 50%,< 50%,CN1CCN(c2ccc(-c3cnc4c(c3)N(Cc3cc(Cl)ccc3Cl)CCN4)cn2)CC1
< 50%,,< 50%,< 50%,< 50%,,,< 50%,,,< 50%,COC1CCN(C(=O)c2ccc(-c3cnc4c(c3)N(Cc3cc(Cl)ccc3C(F)(F)F)CCN4)cc2)CC1
< 50%,< 50%,< 50%,< 50%,< 50%,< 50%,< 50%,< 50%,< 50%,< 50%,< 50%,CN1CCN(c2ccc(-c3cnc4c(c3)N(Cc3c(F)ccc(F)c3Cl)CCN4)cn2)CC1
66%,88%,< 50%,< 50%,< 50%,< 50%,< 50%,< 50%,98%,< 50%,< 50%,FC(F)(F)c1ccc(Cl)cc1CN1CCNc2ncc(-c3ccnc(N4CCNCC4)c3)cc21
< 50%,,< 50%,< 50%,< 50%,,,< 50%,,,< 50%,O=C(c1ccc(-c2cnc3c(c2)N(Cc2cc(Cl)ccc2C(F)(F)F)CCN3)cc1)N1CCC(N2CCCC2)CC1
